Values after ≈ are worked out from the molar mass of the structure shown.
Experiments:
[1] = tested on: Trypanosoma brucei rhodesiense; test: Antitrypanosomal activity against bloodstream form of Trypanosoma brucei rhodesiense STIB 900 assessed as parasite growth inhibition after 72 hrs by Alamar blue assay; format: functional; settings: STIB 900, 72 h
Summary of the method: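 Standard 72 h growth-inhibition assay with STIB 900 bloodstream trypomastigotes and Alamar Blue read-out. Value is the mean of at least 2 measurements.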

Cytochrome P450 2D6 = Cytochrome P450 2D6 (Homo sapiens, UniProt P10635); test: Inhibition of CYP2D6 in human liver microsomes using AMMC as substrate by fluorescence assay; format: ADME
Summary of the method: (§1)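 Human liver microsomes with CYP-selective substrate metabolism reactions for 2C9, 2D6 and 3A4.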

[2] = Solubility of the compound at pH 6.5 by LYSA; format: physicochemical; settings: buffer
Summary of the method: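 Lyophilization solubility assay at pH 6.5.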

L6 = test: Cytotoxicity against rat L6 cells after 72 hrs by Alamar blue assay; format: cell-based; settings: L6, 72 h
Summary of the method: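 Rat skeletal myoblast L6 cells in an Alamar Blue growth-inhibition assay. Value is the mean of at least 2 measurements.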

[3] = Selectivity index, ratio of IC50 for rat L6 cells to IC50 for bloodstream form of Trypanosoma brucei rhodesiense STIB 900; format: toxicity; settings: read-out: Ratio IC50
Summary of the method: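 Ratio of L-6 rat skeletal myoblast IC50 to T. b. rhodesiense STIB 900 bloodstream trypomastigote IC50, both from Alamar Blue growth-inhibition assays. Each IC50 is the mean of at least 2 measurements.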

[4] = Volume of distribution at steady state in C57BL/6J mouse at 1.3 mg/kg, iv as bolus dose by LC-MS/MS analysis; format: ADME, organism-based; settings: in vivo, read-out: Vdss
Summary of the method: (§2)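 Mice received intravenous compound in N-methylpyrrolidinone / 40% aqueous hydroxypropyl-γ-cyclodextrin (30/70). Blood was drawn into K₂EDTA at 5 min, 15 min, 30 min, 1, 2, 4 and 8 h, and plasma was separated at 3000 × g for 5 min at 4 °C and stored at -20 °C. Plasma levels were measured by LC–MS/MS, and parameters derived by non-compartmental analysis.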

Cytochrome P450 3A4 = Cytochrome P450 3A4 (Homo sapiens, UniProt P08684); test: Inhibition of CYP3A4 in human liver microsomes using DBF as substrate by fluorescence assay; format: ADME; summary of the method: as §1
[5] = Intrinsic clearance in human liver microsomes at 2 uM after 30 mins in presence of NADPH by LC-MS/MS method; format: ADME, microsome; settings: read-out: CLH
[6] = Clearance in C57BL/6J mouse at 1.3 mg/kg, iv as bolus dose by LC-MS/MS analysis; format: ADME, organism-based; settings: in vivo; summary of the method: as §2
Cytochrome P450 2C9 = Cytochrome P450 2C9 (Homo sapiens, UniProt P11712); test: Inhibition of CYP2C9 in human liver microsomes using MFC as substrate by fluorescence assay; format: ADME; summary of the method: as §1
[7] = Intrinsic clearance in mouse liver microsomes at 2 uM after 30 mins in presence of NADPH by LC-MS/MS method; format: ADME, microsome; settings: read-out: CLH
[8] = tested on: Trypanosoma brucei rhodesiense; test: Antitrypanosomal activity against bloodstream form of Trypanosoma brucei rhodesiense STIB 900 infected in NMRI mouse assessed as reduction of parasitemia at 50 mg/kg, po administered for 3 consecutive days starting 1 day post infection measured at 24 hrs post last dose relative to control; format: functional; parameters: scale not given: the % may be the effect or the level left
Summary of the method: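 Female mice infected with STIB900 were dosed orally at 50 mg/kg/day on three consecutive days, starting 1 day post-infection. Compound was in 100% DMSO diluted 10-fold in distilled water, given at 0.1 mL/10 g. Tail-blood parasitaemia was measured 24 h after the last dose versus 4 untreated infected controls. Values are means of 2 mice.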

Procathepsin L = Procathepsin L (Homo sapiens, UniProt P07711); test: Inhibition of human CatL using Cbz-Phe-Arg-AMC as substrate measured over 30 mins by fluorimetric method
Summary of the method: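 Human cathepsin L in a fluorimetric assay in 50 mM Tris pH 6.5, 5 mM EDTA, 200 mM NaCl, 0.005% Brij35 at 25 °C. Ki was calculated from IC50 by Cheng-Prusoff. Value is the average of two measurements, each in duplicate.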

[9] = Selectivity index, ratio of Ki for human CatL to Ki for Trypanosoma brucei rhodesiense rhodesain
Summary of the method: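 Ki(hCatL)/Ki(RD). Fluorimetric assays at 25 °C: RD in 50 mM sodium acetate pH 5.5; hCatL in 50 mM Tris pH 6.5; both buffers with 5 mM EDTA, 200 mM NaCl, 0.005% Brij35. Ki derived from IC50 by Cheng-Prusoff. Each value is the mean of two measurements, each done in duplicate.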

[10] = Half life in C57BL/6J mouse at 1.3 mg/kg, iv as bolus dose by LC-MS/MS analysis; format: ADME, organism-based; settings: in vivo; summary of the method: as §2
Rhodesain = Rhodesain (Trypanosoma brucei rhodesiense, UniProt Q95PM0); test: Inhibition of Trypanosoma brucei rhodesiense rhodesain using Cbz-Phe-Arg-AMC as substrate by fluorimetric method
Summary of the method: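 Fluorescence-based assay run at 25 °C in 50 mM sodium acetate pH 5.5 with 5 mM EDTA, 200 mM NaCl and 0.005% Brij35. IC50 values were converted to Ki with the Cheng-Prusoff equation. Values are the average of two measurements, each done in duplicate.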

[11] = Permeability of the compound after 15 hrs by PAMPA; format: physicochemical; settings: read-out: permeability
[12] = tested on: Trypanosoma brucei rhodesiense; test: Antitrypanosomal activity against bloodstream form of Trypanosoma brucei rhodesiense STIB 900 assessed as parasite growth inhibition after 48 hrs by Alamar blue assay; format: functional; settings: STIB 900, 48 h
Summary of the method: (§3)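 Bloodstream STIB 900 trypomastigotes, 1x10⁴ per well, exposed to eleven 3-fold serial dilutions at 37 °C/5% CO₂ for the stated pulse time. Parasites were then pelleted and washed four times, and an aliquot was regrown 72 h drug-free in triplicate plates. Resazurin was added for 2–4 h, fluorescence read at ex 536/em 588 nm, and IC50 taken by linear regression of sigmoidal curves. Melarsoprol served as control.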

Mdr1a (P-gp) = test: Efflux ratio of permeability across pig LLC-PK1 cells expressing mouse Mdr1a at 1 uM after 3.5 hrs by LC-MS/MS analysis; format: ADME, cell-based, Sus scrofa
Summary of the method: (§4)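 LLC-PK1 monolayers stably transfected with human MDR1 or mouse Mdr1a, grown in Medium 199/10% FCS with colchicine on permeable inserts and used day 4 after seeding. 1 μM compound added apical or basolateral; transport run in both directions in triplicate, 37 °C, 5% CO₂. Donor and receiver sampled at 3.5 h, quantified by LC–MS/MS. Lucifer yellow checked monolayer tightness.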

MDR1 (P-gp) = test: Efflux ratio of permeability across pig LLC-PK1 cells expressing human MDR1 at 1 uM after 3.5 hrs by LC-MS/MS analysis; format: ADME, cell-based, Sus scrofa; summary of the method: as §4
[13] = tested on: Trypanosoma brucei rhodesiense; test: Antitrypanosomal activity against bloodstream form of Trypanosoma brucei rhodesiense STIB 900 assessed as parasite growth inhibition after 6 hrs by Alamar blue assay; format: functional; settings: STIB 900, 6 h; summary of the method: as §3
[14] = tested on: Trypanosoma brucei rhodesiense; test: Antitrypanosomal activity against bloodstream form of Trypanosoma brucei rhodesiense STIB 900 assessed as parasite growth inhibition after 16 hrs by Alamar blue assay; format: functional; settings: STIB 900, 16 h; summary of the method: as §3
[15] = tested on: Trypanosoma brucei rhodesiense; test: Antitrypanosomal activity against bloodstream form of Trypanosoma brucei rhodesiense STIB 900 assessed as parasite growth inhibition after 24 hrs by Alamar blue assay; format: functional; settings: STIB 900, 24 h; summary of the method: as §3
[16] = tested on: Trypanosoma brucei rhodesiense; test: Antitrypanosomal activity against bloodstream form of Trypanosoma brucei rhodesiense STIB 900 assessed as parasite growth inhibition after 2 hrs by Alamar blue assay; format: functional; settings: STIB 900, 2 h; summary of the method: as §3
[17] = Half life in C57BL/6J mouse at 1.5 mg/kg, iv as bolus dose by LC-MS/MS analysis; format: ADME, organism-based; settings: in vivo
Summary of the method: (§5)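 Mice given single i.v. dose in N-methylpyrrolidinone / 40% (v/v) aqueous hydroxypropyl-γ-cyclodextrin (30/70 v/v). Blood into K₂EDTA at 5 min, 15 min, 30 min, 1, 2, 4, 8 h, sublingually or by terminal cardiac puncture under isoflurane. Plasma spun at 3000 × g, 5 min, 4 °C, stored at -20 °C. Plasma levels by LC–MS/MS; parameters by non-compartmental analysis.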

[18] = Octanol-water intrinsic distribution co-efficient, log D of the compound at 100 uM at pH 7.4 after 16 to 22 hrs by CAMDIS assay; format: physicochemical
Summary of the method: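 Octanol/aqueous buffer (pH 7.4) intrinsic distribution coefficient measured in the CAMDIS carrier-mediated distribution system.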

[19] = Unbound fraction in human plasma; format: ADME, cell-free
[20] = Volume of distribution at steady state in C57BL/6J mouse at 1.5 mg/kg, iv as bolus dose by LC-MS/MS analysis; format: ADME, organism-based; settings: in vivo, read-out: Vdss; summary of the method: as §5
[21] = Clearance in C57BL/6J mouse at 1.5 mg/kg, iv as bolus dose by LC-MS/MS analysis; format: ADME, organism-based; settings: in vivo; summary of the method: as §5
[22] = Half life in C57BL/6J mouse at 0.8 mg/kg, iv as bolus dose by LC-MS/MS analysis; format: ADME, organism-based; settings: in vivo; summary of the method: as §2
[23] = Volume of distribution at steady state in C57BL/6J mouse at 0.8 mg/kg, iv as bolus dose by LC-MS/MS analysis; format: ADME, organism-based; settings: in vivo, read-out: Vdss; summary of the method: as §2
[24] = Clearance in C57BL/6J mouse at 0.8 mg/kg, iv as bolus dose by LC-MS/MS analysis; format: ADME, organism-based; settings: in vivo; summary of the method: as §2

Cytochrome P450 2D6, sequence (P10635 whole entry): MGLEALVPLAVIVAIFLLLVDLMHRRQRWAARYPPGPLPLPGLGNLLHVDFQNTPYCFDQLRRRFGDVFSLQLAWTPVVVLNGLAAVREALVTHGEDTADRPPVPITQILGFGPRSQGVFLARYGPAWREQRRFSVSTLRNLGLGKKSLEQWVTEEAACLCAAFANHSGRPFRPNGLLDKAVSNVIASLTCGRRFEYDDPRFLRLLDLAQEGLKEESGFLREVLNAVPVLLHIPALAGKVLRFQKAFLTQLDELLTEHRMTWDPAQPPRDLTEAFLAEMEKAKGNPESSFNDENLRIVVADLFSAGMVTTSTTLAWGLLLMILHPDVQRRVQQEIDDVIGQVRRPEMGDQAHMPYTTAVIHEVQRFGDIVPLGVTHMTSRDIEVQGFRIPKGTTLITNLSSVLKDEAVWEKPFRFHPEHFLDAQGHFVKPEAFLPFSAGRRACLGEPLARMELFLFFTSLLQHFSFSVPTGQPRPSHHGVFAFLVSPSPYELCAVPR
Cytochrome P450 3A4, sequence (P08684 whole entry): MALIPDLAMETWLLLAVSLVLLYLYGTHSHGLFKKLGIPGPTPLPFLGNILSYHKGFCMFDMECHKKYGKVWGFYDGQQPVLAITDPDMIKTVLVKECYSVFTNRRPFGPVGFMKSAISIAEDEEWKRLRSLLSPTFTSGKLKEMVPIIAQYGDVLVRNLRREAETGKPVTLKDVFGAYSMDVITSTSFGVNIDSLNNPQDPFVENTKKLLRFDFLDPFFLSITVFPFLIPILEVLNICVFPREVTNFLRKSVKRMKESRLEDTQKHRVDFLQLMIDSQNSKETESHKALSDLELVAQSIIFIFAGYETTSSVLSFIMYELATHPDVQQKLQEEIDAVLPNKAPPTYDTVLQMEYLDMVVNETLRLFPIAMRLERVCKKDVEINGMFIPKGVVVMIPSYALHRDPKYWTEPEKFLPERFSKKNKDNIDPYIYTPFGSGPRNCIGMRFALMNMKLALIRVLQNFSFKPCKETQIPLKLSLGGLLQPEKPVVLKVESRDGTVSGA
Cytochrome P450 2C9, sequence (P11712 whole entry): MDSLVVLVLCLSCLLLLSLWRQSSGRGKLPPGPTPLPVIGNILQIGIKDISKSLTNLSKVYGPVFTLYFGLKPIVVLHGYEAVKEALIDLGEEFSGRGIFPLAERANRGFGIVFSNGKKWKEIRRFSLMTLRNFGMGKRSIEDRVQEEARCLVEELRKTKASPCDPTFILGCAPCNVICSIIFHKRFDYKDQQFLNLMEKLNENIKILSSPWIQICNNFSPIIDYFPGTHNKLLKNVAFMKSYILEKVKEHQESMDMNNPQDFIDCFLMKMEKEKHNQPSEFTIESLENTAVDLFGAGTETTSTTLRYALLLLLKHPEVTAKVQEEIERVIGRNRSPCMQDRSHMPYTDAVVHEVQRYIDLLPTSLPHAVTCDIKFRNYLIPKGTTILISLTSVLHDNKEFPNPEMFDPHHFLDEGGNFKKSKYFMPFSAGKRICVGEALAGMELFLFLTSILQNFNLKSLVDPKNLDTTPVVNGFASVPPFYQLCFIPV
Rhodesain, sequence (Q95PM0 whole entry): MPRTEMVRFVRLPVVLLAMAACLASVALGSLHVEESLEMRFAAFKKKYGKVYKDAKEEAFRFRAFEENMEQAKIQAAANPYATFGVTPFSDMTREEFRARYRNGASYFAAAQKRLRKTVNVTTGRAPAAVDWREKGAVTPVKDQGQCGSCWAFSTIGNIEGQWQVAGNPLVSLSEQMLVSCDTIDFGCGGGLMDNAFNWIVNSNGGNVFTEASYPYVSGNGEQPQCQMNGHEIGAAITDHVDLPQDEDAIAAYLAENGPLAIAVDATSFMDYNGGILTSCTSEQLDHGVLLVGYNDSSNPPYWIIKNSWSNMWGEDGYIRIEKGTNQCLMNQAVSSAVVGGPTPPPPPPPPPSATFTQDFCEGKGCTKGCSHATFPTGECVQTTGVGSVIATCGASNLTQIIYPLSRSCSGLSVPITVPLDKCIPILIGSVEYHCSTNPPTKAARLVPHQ
Procathepsin L, sequence (P07711 whole entry): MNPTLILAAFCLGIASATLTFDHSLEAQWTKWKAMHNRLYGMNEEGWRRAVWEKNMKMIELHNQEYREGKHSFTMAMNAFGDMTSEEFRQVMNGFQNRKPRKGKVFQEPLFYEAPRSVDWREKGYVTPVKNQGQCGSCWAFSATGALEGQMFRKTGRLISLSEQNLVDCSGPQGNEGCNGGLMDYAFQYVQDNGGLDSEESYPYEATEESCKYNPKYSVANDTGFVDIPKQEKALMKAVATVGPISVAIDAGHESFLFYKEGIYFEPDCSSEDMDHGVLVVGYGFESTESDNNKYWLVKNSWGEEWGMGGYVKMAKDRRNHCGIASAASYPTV

Compound	IC50 [1] [nM]	IC50 (Cytochrome P450 2D6) [nM]	solubility [2] [µg/mL]	IC50 (L6) [nM]	selectivity ratio [3]	IC50 (Cytochrome P450 3A4) [nM]	microsomal CLint at 2 µM [5] [µL/min/mg]	IC50 (Cytochrome P450 2C9) [nM]	microsomal CLint at 2 µM [7] [µL/min/mg]	Activity [8] [%]	Ki (Procathepsin L) [nM]	Ratio Ki [9]	Ki (Rhodesain) [nM]	Papp at 15 h [11] [×10⁻⁶ cm/s]	fraction unbound [19]	further results
N#CC1(NC(=O)[C@H](Cc2ccc(Cl)c(Cl)c2)NC(=O)c2cnn(-c3ccc(F)cc3)n2)CC1	7	5000	< 0.3	9670	1390	> 50000	< 10	4000	< 10	47.2	131	66	2	1.07		Vd [4]: < 2.5 L/kg; clearance [6]: < 4.6 mL/min/kg; half-life [10]: > 6.4 h
N#CC1(NC(=O)[C@H](Cc2ccc(OC(F)(F)F)c(Cl)c2)NC(=O)c2cnn(-c3ccc(F)cc3)n2)CC1	9	3000	< 0.3	18800	2090	> 50000	< 10	9000	< 10		266	36	7.4			IC50 [12]: 64 nM; efflux ratio at 3.5 h, 1 µM (Mdr1a (P-gp)): 20; efflux ratio at 3.5 h, 1 µM (MDR1 (P-gp)): 6; IC50 [13]: > 1000 nM; IC50 [14]: > 1000 nM; IC50 [15]: 450 nM; IC50 [16]: > 1000 nM
N#CC1(NC(=O)[C@H](Cc2ccc(OC(F)(F)F)c(Cl)c2)NC(=O)c2cnn(-c3cccnc3)n2)CC1	1	2000	4.2 (≈ 8.08 µM)	> 10000		8000	< 10	7000	11		353	10	36	0.447	0.0395	half-life [17]: 0.94 h; logD at 100 µM [18]: 3.7; Vd [20]: 0.8 L/kg; clearance [21]: 22.6 mL/min/kg
N#CC1(NC(=O)[C@H](Cc2ccc(OC(F)(F)F)c(Cl)c2)NC(=O)c2cnn(-c3ccc(F)nc3)n2)CC1	6	1000	0.5 (≈ 0.93 µM)	6990	1170	47000	< 10	11000	< 10	40.8	143	10	14	0.291	0.0148	half-life [22]: 1.42 h; Vd [23]: 1.2 L/kg; clearance [24]: 10.2 mL/min/kg

Source: ChEMBL document CHEMBL4043300, “2 H-1,2,3-Triazole-Based Dipeptidyl Nitriles: Potent, Selective, and Trypanocidal Rhodesain Inhibitors by Structure-Based Design” (J Med Chem, 2018)
